# Assay results taken from ChEMBL document CHEMBL4689842, “EUbOPEN Chemogenomics Library wave 1” (2021).
# System: HEK-293T
# Assay: Multiplex assay against HEK293T;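 for Population Tubulin-Different-Phenotype (%): share of the cells with healthy nuclei that show this phenotype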
# Format: toxicity, cell-based
# Conditions: human
# How it was run: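 On a CQ1 microscope at 37°C and 5% CO2, live cells were imaged after compound addition. They had been stained at seeding with Hoechst33342, BioTracker Green Microtubule Cytoskeleton Dye, MitoTracker Red and Annexin V Alexa Fluor 680. CellPathfinder machine-learning gating assigned cells to Hoechst high-intensity objects or normal cells, normal cells to healthy, pyknosed or fragmented nuclei, and pyknosed cells to mitotic or apoptotic. Tubulin, mitochondrial-mass and membrane-permeability phenotypes are per cents of healthy-nucleus cells.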
# [1] = 12 h, 1 µM, compound concentration 1 uM, replicate 1
# [2] = 12 h, 1 µM, compound concentration 1 uM, replicate 2
# [3] = 12 h, 10 µM, compound concentration 10 uM, replicate 1
# [4] = 12 h, 10 µM, compound concentration 10 uM, replicate 2
# [5] = 24 h, 1 µM, compound concentration 1 uM, replicate 1
# [6] = 24 h, 1 µM, compound concentration 1 uM, replicate 2
# [7] = 24 h, 10 µM, compound concentration 10 uM, replicate 1
# [8] = 24 h, 10 µM, compound concentration 10 uM, replicate 2
smiles,measurement,setting,value
C=CC(=O)Nc1cc2c(Nc3ccc(F)c(Cl)c3)ncnc2cc1OCCCN1CCOCC1.Cl.Cl [CANERTINIB DIHYDROCHLORIDE],Population Apoptotic (%),[1],70%
same,Population Fragmented Nuclei (%),[1],22%
same,Population Healthy Nuclei (%),[1],35%
same,Population Hoechst High Intensity Objects (%),[1],22%
same,Population Membrane Permeable-Phenotype (%),[1],24%
same,Population Mitochondria Different-Phenotype (%),[1],76%
same,Population Mitotic Cells (%),[1],29%
same,Population Normal (%),[1],77%
same,Population Pyknosed Nuclei (%),[1],41%
same,Population Tubulin-Different-Phenotype (%),[1],82%
same,Total Cell Count,[1],582
same,Population Apoptotic (%),[2],47%
same,Population Fragmented Nuclei (%),[2],4%
same,Population Healthy Nuclei (%),[2],80%
same,Population Hoechst High Intensity Objects (%),[2],7%
same,Population Membrane Permeable-Phenotype (%),[2],17%
same,Population Mitochondria Different-Phenotype (%),[2],92%
same,Population Mitotic Cells (%),[2],52%
same,Population Normal (%),[2],92%
same,Population Pyknosed Nuclei (%),[2],14%
same,Population Tubulin-Different-Phenotype (%),[2],97%
same,Total Cell Count,[2],863
same,Population Apoptotic (%),[3],28%
same,Population Fragmented Nuclei (%),[3],14%
same,Population Healthy Nuclei (%),[3],60%
same,Population Hoechst High Intensity Objects (%),[3],13%
same,Population Membrane Permeable-Phenotype (%),[3],3%
same,Population Mitochondria Different-Phenotype (%),[3],12%
same,Population Mitotic Cells (%),[3],71%
same,Population Normal (%),[3],86%
same,Population Pyknosed Nuclei (%),[3],24%
same,Population Tubulin-Different-Phenotype (%),[3],12%
same,Total Cell Count,[3],583
same,Population Apoptotic (%),[4],8%
same,Population Fragmented Nuclei (%),[4],6%
same,Population Healthy Nuclei (%),[4],88%
same,Population Hoechst High Intensity Objects (%),[4],3%
same,Population Membrane Permeable-Phenotype (%),[4],2%
same,Population Mitochondria Different-Phenotype (%),[4],16%
same,Population Mitotic Cells (%),[4],91%
same,Population Normal (%),[4],96%
same,Population Pyknosed Nuclei (%),[4],5%
same,Population Tubulin-Different-Phenotype (%),[4],16%
same,Total Cell Count,[4],1567
same,Population Apoptotic (%),[5],79%
same,Population Fragmented Nuclei (%),[5],21%
same,Population Healthy Nuclei (%),[5],37%
same,Population Hoechst High Intensity Objects (%),[5],24%
same,Population Membrane Permeable-Phenotype (%),[5],8%
same,Population Mitochondria Different-Phenotype (%),[5],69%
same,Population Mitotic Cells (%),[5],20%
same,Population Normal (%),[5],75%
same,Population Pyknosed Nuclei (%),[5],40%
same,Population Tubulin-Different-Phenotype (%),[5],56%
same,Total Cell Count,[5],612
same,Population Apoptotic (%),[6],29%
same,Population Fragmented Nuclei (%),[6],5%
same,Population Healthy Nuclei (%),[6],80%
same,Population Hoechst High Intensity Objects (%),[6],10%
same,Population Membrane Permeable-Phenotype (%),[6],4%
same,Population Mitochondria Different-Phenotype (%),[6],67%
same,Population Mitotic Cells (%),[6],70%
same,Population Normal (%),[6],89%
same,Population Pyknosed Nuclei (%),[6],13%
same,Population Tubulin-Different-Phenotype (%),[6],54%
same,Total Cell Count,[6],910
same,Population Apoptotic (%),[7],21%
same,Population Fragmented Nuclei (%),[7],14%
same,Population Healthy Nuclei (%),[7],75%
same,Population Hoechst High Intensity Objects (%),[7],9%
same,Population Membrane Permeable-Phenotype (%),[7],6%
same,Population Mitochondria Different-Phenotype (%),[7],7%
same,Population Mitotic Cells (%),[7],78%
same,Population Normal (%),[7],90%
same,Population Pyknosed Nuclei (%),[7],9%
same,Population Tubulin-Different-Phenotype (%),[7],12%
same,Total Cell Count,[7],665
same,Population Apoptotic (%),[8],10%
same,Population Fragmented Nuclei (%),[8],24%
same,Population Healthy Nuclei (%),[8],73%
same,Population Hoechst High Intensity Objects (%),[8],2%
same,Population Membrane Permeable-Phenotype (%),[8],3%
same,Population Mitochondria Different-Phenotype (%),[8],3%
same,Population Mitotic Cells (%),[8],89%
same,Population Normal (%),[8],97%
same,Population Pyknosed Nuclei (%),[8],2%
same,Population Tubulin-Different-Phenotype (%),[8],8%
same,Total Cell Count,[8],2738
